Source: ChEMBL document CHEMBL1140012, “Rapid hit to lead evaluation of pyrazolo[3,4-d]pyrimidin-4-one as selective and orally bioavailable mGluR1 antagonists” (Bioorg Med Chem Lett, 2007)
Values after ≈ are worked out from the molar mass of the structure shown.

Tests used:
[1] = target: Metabotropic glutamate receptor 1 (Homo sapiens, UniProt Q13255); assay: Antagonist activity at human mGluR1 receptor expressed in […] cells assessed as inhibition of glutamate-induced calcium flux by FLIPR assay; assay type: functional, cell-based
In short: (§1)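 1321N1 cells transfected with human mGluR1 or human mGluR5 and co-expressing rat GLAST were used in a FLIPR calcium influx assay. Calcium flux was induced by 10 μM glutamate. IC50 is the concentration blocking 50% of that flux, given as the mean ± SEM of at least three determinations.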

[2] = target: Metabotropic glutamate receptor 5 (Homo sapiens, UniProt P41594); assay: Antagonist activity at human mGluR5 receptor expressed in […] cells assessed as inhibition of glutamate-induced calcium flux by FLIPR assay; assay type: functional, cell-based; in short: as §1
[3] = Aqueous solubility of the compound; assay type: physicochemical; settings: buffer
[4] = Metabolic stability assessed as intrinsic clearance in rat liver microsomes; assay type: ADME, Microsome
In short: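 Intrinsic clearance was measured in rat liver microsomes and reported as scaled intrinsic clearance.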

[5] = Permeability of the compound; assay type: ADME; settings: not told; read-out: permeability
In short: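 Passive membrane permeability was measured and reported in ×10^-6 cm/s.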

[6] = AUC in Sprague-Dawley rat at 1 mg/kg, iv; assay type: ADME, organism-based; set-up: dose 1 mg/kg, route intravenous; settings: plasma
Rattus norvegicus [7] = assay: (§2) AUC in Sprague-Dawley rat at 1 mg/kg, ip; assay type: ADME, organism-based, Plasma; set-up: dose 1 mg/kg, route intraperitoneal; settings: in vivo
[8] = AUC in Sprague-Dawley rat at 1 mg/kg, po; assay type: ADME, organism-based; set-up: dose 1 mg/kg, route oral; settings: plasma
[9] = Volume of distribution at terminal phase in Sprague-Dawley rat at 1 mg/kg, iv; assay type: ADME, organism-based; set-up: dose 1 mg/kg, route intravenous; settings: in vivo, read-out: Vbeta
Rattus norvegicus [10] = assay: Clearance in Sprague-Dawley rat at 1 mg/kg, iv; assay type: ADME, organism-based; set-up: dose 1 mg/kg, route intravenous; settings: in vivo
Rattus norvegicus [11] = assay: (§3) Cmax in Sprague-Dawley rat at 1 mg/kg, ip; assay type: ADME, organism-based; set-up: dose 1 mg/kg, route intraperitoneal; settings: in vivo
[12] = Cmax in Sprague-Dawley rat at 1 mg/kg, po; assay type: ADME, organism-based; set-up: dose 1 mg/kg, route oral; settings: in vivo
Rattus norvegicus [13] = assay: (§4) Tmax in Sprague-Dawley rat at 1 mg/kg, ip; assay type: ADME, organism-based; set-up: dose 1 mg/kg, route intraperitoneal; settings: in vivo
[14] = Tmax in Sprague-Dawley rat at 1 mg/kg, po; assay type: ADME, organism-based; set-up: dose 1 mg/kg, route oral; settings: in vivo
[15] = Half life in Sprague-Dawley rat at 1 mg/kg, iv; assay type: ADME, organism-based; set-up: dose 1 mg/kg, route intravenous; settings: in vivo
Rattus norvegicus [16] = assay: (§5) Half life in Sprague-Dawley rat at 1 mg/kg, ip; assay type: ADME, organism-based; set-up: dose 1 mg/kg, route intraperitoneal; settings: in vivo
[17] = Half life in Sprague-Dawley rat at 1 mg/kg, po; assay type: ADME, organism-based; set-up: dose 1 mg/kg, route oral; settings: in vivo
[18] = Bioavailability in Sprague-Dawley rat at 1 mg/kg, ip; assay type: ADME, organism-based; settings: in vivo
[19] = Oral bioavailability in Sprague-Dawley rat at 1 mg/kg; assay type: ADME, organism-based; settings: in vivo
[20] = as §2; assay type: ADME, organism-based, Plasma; set-up: dose 1 mg/kg, route intraperitoneal; settings: Sprague-Dawley, plasma
[21] = as §3; assay type: ADME, organism-based; set-up: dose 1 mg/kg, route intraperitoneal; settings: Sprague-Dawley, in vivo
[22] = as §4; assay type: ADME, organism-based; set-up: dose 1 mg/kg, route intraperitoneal; settings: Sprague-Dawley, in vivo
[23] = as §5; assay type: ADME, organism-based; set-up: dose 1 mg/kg, route intraperitoneal; settings: Sprague-Dawley, in vivo

Metabotropic glutamate receptor 5, sequence (P41594 whole entry): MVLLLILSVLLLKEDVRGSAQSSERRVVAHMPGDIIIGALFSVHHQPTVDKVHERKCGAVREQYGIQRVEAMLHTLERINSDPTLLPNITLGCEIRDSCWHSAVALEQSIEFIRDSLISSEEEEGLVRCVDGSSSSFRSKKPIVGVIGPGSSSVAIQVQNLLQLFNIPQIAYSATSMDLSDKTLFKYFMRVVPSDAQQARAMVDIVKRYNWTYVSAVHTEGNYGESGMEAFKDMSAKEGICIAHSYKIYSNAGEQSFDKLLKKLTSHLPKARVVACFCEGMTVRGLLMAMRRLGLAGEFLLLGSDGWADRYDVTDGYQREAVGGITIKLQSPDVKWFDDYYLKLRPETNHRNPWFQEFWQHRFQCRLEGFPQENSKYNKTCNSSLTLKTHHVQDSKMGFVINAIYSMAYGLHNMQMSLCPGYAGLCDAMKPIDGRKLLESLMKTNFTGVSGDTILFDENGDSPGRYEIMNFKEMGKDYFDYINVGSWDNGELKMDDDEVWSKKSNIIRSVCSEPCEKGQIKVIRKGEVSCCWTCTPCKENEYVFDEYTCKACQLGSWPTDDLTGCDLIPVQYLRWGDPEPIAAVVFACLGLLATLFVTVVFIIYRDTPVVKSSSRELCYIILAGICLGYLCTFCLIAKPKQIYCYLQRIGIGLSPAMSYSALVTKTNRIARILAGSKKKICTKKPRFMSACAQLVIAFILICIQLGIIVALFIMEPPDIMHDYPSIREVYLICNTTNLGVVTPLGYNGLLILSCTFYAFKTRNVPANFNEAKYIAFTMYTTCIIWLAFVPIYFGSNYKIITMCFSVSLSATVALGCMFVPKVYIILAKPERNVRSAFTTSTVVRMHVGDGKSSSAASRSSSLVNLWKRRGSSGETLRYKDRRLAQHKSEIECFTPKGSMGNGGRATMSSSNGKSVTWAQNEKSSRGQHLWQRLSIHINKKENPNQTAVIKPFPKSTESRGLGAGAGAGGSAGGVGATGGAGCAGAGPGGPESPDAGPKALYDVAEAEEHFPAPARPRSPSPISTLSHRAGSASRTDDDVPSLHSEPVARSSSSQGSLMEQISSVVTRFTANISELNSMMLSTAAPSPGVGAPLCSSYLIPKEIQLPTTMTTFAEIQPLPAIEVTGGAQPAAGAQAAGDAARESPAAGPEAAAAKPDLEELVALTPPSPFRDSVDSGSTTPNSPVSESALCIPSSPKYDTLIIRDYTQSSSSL
Metabotropic glutamate receptor 1, sequence (Q13255 whole entry): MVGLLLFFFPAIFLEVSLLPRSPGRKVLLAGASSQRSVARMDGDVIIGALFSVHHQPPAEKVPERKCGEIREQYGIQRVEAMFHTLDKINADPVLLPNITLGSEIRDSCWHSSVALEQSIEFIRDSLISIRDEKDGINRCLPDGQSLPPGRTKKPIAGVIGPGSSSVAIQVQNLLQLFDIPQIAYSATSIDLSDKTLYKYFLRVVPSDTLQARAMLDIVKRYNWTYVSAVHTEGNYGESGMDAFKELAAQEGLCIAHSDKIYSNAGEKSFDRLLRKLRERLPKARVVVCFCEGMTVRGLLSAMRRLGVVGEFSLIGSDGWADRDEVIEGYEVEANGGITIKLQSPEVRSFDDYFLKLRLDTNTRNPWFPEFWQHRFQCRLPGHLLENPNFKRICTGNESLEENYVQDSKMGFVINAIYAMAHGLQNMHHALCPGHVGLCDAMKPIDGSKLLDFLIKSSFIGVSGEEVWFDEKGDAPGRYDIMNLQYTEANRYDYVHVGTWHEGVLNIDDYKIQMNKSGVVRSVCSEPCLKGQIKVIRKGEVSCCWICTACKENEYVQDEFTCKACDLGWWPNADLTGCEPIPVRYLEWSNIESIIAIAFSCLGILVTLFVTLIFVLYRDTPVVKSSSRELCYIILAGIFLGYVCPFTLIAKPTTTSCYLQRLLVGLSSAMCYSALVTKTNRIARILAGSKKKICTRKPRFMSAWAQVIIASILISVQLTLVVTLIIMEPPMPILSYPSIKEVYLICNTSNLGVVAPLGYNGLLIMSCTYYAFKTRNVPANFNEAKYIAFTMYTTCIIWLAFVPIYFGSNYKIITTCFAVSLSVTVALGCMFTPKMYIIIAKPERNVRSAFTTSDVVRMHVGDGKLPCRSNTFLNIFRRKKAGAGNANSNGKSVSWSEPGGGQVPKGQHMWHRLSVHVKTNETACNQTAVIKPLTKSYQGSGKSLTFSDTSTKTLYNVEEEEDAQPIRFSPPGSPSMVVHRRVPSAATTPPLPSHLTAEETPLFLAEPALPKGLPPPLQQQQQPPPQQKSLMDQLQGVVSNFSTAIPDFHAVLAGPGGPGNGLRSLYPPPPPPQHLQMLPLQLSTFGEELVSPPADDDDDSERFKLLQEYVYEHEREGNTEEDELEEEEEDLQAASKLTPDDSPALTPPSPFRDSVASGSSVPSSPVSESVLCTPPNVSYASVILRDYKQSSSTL

| Compound | IC50 [1] | IC50 [2] | solubility [3] | CLint scaled [4] | Papp [5] | other results |
| --- | --- | --- | --- | --- | --- | --- |
| Cc1nc2c(cnn2-c2ccccc2)c(=O)n1-c1ccc(Br)cc1 | 78 nM | > 100000 nM | 14 µM (≈ 5.34 µg/mL) | 115 mL/min/kg | 19.4 ×10⁻⁶ cm/s | AUC [6]: 1280 ng·h/mL; AUC (Rattus norvegicus [7]): 389 ng·h/mL; AUC [8]: 100 ng·h/mL; Vd [9]: 3.1 L/kg; clearance (Rattus norvegicus [10]): 13.3 mL/min/kg; Cmax (Rattus norvegicus [11]): 170 ng/mL; Cmax [12]: 30 ng/mL; Tmax (Rattus norvegicus [13]): 0.25 h; Tmax [14]: 1.3 h; half-life [15]: 2.5 h; t1/2 (Rattus norvegicus [16]): 0.25 h; half-life [17]: 1.3 h; bioavailability [18]: 30%; bioavailability [19]: 8% |
| Cc1ccccc1-n1ncc2c(=O)n(-c3ccc(Cl)cc3)c(C)nc21 | 350 nM | 9500 nM | – | – | – | – |
| Cc1nc2c(cnn2-c2ccccn2)c(=O)n1-c1ccc(Cl)cc1 | > 100000 nM | > 100000 nM | – | – | – | – |
| Cc1nc2c(cnn2-c2ccccc2)c(=O)n1-c1ccc(OC(F)(F)F)cc1 | > 100000 nM | > 100000 nM | – | – | – | – |
| Cc1nc2c(cnn2-c2ccc(Cl)cc2)c(=O)n1-c1ccc(Cl)cc1 | 1100 nM | > 100000 nM | – | – | – | – |
| Cc1nc2c(cnn2-c2cncnc2)c(=O)n1-c1ccc(Cl)cc1 | 9800 nM | > 100000 nM | – | – | – | – |
| Cc1nc2c(cnn2-c2cnccn2)c(=O)n1-c1ccc(Cl)cc1 | > 100000 nM | > 100000 nM | – | – | – | – |
| Cc1nc2c(cnn2CC2CCCCC2)c(=O)n1-c1ccc(Cl)cc1 | > 100000 nM | > 100000 nM | – | – | – | – |
| Cc1nc2c(cnn2C2CCCCCC2)c(=O)n1-c1ccc(Cl)cc1 | 520 nM | > 100000 nM | – | – | – | – |
| Cc1cccc(-n2ncc3c(=O)n(-c4ccc(Cl)cc4)c(C)nc32)c1 | 180 nM | > 100000 nM | 30 µM (≈ 10.5 µg/mL) | 400 mL/min/kg | 13.4 ×10⁻⁶ cm/s | – |
| Cc1nc2c(cnn2-c2ccccc2)c(=O)n1N1CCCCC1 | 91 nM | 2800 nM | 19 µM (≈ 5.88 µg/mL) | 1800 mL/min/kg | 5.49 ×10⁻⁶ cm/s | – |
| Cc1nc2c(cnn2-c2ccccc2)c(=O)n1N1CCCCCC1 | 240 nM | 3600 nM | – | – | – | – |
| Cc1nc2c(cnn2-c2ccccc2)c(=O)n1C1CCCCCC1 | 760 nM | – | – | – | – | – |
| Cc1nc2c(cnn2-c2ccc(S(N)(=O)=O)cc2)c(=O)n1-c1ccc(Cl)cc1 | 1410 nM | > 100000 nM | – | – | – | – |
| Cc1nc2c(cnn2-c2ccccc2)c(=O)n1-c1ccc(S(N)(=O)=O)cc1 | > 100000 nM | > 100000 nM | – | – | – | – |
| Cc1nc2c(cnn2-c2ccccc2)c(=O)n1-c1ccc(Cl)c(F)c1 | 800 nM | > 100000 nM | 18 µM (≈ 6.39 µg/mL) | 183 mL/min/kg | – | – |
| Cc1nc2c(cnn2-c2cccnc2)c(=O)n1-c1ccc(Cl)cc1 | 230 nM | > 100000 nM | 73 µM (≈ 24.7 µg/mL) | 66.7 mL/min/kg | 21.4 ×10⁻⁶ cm/s | – |
| Cc1nc2c(cnn2-c2cccc(S(N)(=O)=O)c2)c(=O)n1-c1ccc(Cl)cc1 | 127 nM | > 100000 nM | 42 µM (≈ 17.5 µg/mL) | < 41.7 mL/min/kg | 17.6 ×10⁻⁶ cm/s | AUC [6]: 6150 ng·h/mL; AUC [20]: 7790 ng·h/mL; AUC [8]: 6240 ng·h/mL; Vd [9]: 0.4 L/kg; clearance (Rattus norvegicus [10]): 3.33 mL/min/kg; Cmax [21]: 1540 ng/mL; Cmax [12]: 2100 ng/mL; Tmax [22]: 1.7 h; Tmax [14]: 1.2 h; half-life [15]: 1.5 h; half-life [23]: 1.7 h; half-life [17]: 1.2 h |
| Cc1nc2c(cnn2-c2ccccc2)c(=O)n1-c1cccc(Cl)c1 | > 100000 nM | – | – | – | – | – |
| Cc1nc2c(cnn2-c2cccc(Cl)c2)c(=O)n1-c1ccc(Cl)cc1 | 220 nM | > 100000 nM | 11 µM (≈ 4.08 µg/mL) | 183 mL/min/kg | 5.6 ×10⁻⁶ cm/s | – |
| Cc1nc2c(cnn2-c2ccccc2)c(=O)n1-c1ccc(Cl)cc1 | 242 nM | 9600 nM | 18 µM (≈ 6.06 µg/mL) | 117 mL/min/kg | 29.6 ×10⁻⁶ cm/s | – |
| Cc1nc2c(cnn2-c2ccccc2)c(=O)n1-c1ccc(O)cc1 | 2400 nM | > 100000 nM | – | – | – | – |
